Legend:
EZH2 = EZH2 (Homo sapiens, UniProt Q15910); experiment: Western blot of EZH2 protein level in 22Rv1 cells; assay type: cell-based; conditions: indicated concentration, 24 h, WB
G9a mRNA = experiment: RT-qPCR of G9a mRNA in H1299 cells; assay type: cell-based; conditions: 3 μM, 24 h, normalized to DMSO
Outline: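 H1299 cells were treated with DMSO or test compound at 3 μM for 24 h. Total RNA was extracted and reverse-transcribed to cDNA. qPCR used gene-specific primers for G9a and GLP, and a GAPDH primer set was included.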

[1] = tested on: panel of 21 protein methyltransferases; experiment: Selectivity panel, radioactive methyltransferase assays; assay type: biochemical; conditions: 10 μM compound, duplicate
Outline: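 The selectivity screen covered 21 protein methyltransferases in radioisotope-based MT HotSpot methyltransferase assays run by a contract laboratory. Test compound was at 10 μM. Each assay was run in duplicate and reported as mean ± SD of the two replicates.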

GLP = target: T1, GLP (Homo sapiens, UniProt Q9H9B1); experiment: GLP radioactive methyltransferase assay; assay type: biochemical; conditions: indicated concentrations, duplicate (Figure 4C)
T1 sequence (Q9H9B1 1-1298): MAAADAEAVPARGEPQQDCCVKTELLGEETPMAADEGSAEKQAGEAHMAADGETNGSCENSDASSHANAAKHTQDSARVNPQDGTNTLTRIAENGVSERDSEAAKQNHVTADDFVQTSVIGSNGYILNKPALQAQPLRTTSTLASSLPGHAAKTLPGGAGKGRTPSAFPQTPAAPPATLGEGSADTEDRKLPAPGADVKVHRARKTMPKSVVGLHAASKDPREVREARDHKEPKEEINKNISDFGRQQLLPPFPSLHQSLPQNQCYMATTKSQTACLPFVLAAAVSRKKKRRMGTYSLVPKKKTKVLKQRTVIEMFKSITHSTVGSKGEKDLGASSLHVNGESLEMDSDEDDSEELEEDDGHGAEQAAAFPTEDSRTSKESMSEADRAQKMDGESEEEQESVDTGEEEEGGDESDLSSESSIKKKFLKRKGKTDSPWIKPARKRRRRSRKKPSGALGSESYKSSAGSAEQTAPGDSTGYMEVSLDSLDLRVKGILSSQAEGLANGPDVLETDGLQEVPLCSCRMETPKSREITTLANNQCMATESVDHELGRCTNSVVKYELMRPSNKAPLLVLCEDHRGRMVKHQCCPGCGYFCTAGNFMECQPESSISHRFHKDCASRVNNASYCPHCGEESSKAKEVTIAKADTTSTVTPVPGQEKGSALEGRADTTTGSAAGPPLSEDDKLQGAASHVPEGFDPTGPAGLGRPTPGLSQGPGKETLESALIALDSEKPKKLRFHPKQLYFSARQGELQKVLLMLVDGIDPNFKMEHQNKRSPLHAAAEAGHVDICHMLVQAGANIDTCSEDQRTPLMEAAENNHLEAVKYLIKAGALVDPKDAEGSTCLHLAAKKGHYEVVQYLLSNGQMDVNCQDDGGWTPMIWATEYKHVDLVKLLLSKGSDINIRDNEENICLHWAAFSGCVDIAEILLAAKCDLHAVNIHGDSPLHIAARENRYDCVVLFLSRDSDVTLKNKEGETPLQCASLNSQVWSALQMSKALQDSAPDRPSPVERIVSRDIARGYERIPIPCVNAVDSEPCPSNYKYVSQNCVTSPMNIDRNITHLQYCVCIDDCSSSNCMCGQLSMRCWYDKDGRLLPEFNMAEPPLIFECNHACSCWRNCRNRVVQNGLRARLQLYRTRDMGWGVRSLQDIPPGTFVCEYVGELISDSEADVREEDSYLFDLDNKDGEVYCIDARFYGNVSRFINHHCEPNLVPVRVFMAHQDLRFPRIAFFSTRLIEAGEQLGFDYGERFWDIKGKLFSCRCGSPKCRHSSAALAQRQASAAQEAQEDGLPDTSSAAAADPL
Outline: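 Enzyme activity was measured with a radioisotope-based MT HotSpot methyltransferase assay run by a contract laboratory. Test compounds were run at the indicated concentrations, in duplicate. Data are mean ± SD of the two duplicate experiments.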

Chain of EZH2 (Q15910 whole entry): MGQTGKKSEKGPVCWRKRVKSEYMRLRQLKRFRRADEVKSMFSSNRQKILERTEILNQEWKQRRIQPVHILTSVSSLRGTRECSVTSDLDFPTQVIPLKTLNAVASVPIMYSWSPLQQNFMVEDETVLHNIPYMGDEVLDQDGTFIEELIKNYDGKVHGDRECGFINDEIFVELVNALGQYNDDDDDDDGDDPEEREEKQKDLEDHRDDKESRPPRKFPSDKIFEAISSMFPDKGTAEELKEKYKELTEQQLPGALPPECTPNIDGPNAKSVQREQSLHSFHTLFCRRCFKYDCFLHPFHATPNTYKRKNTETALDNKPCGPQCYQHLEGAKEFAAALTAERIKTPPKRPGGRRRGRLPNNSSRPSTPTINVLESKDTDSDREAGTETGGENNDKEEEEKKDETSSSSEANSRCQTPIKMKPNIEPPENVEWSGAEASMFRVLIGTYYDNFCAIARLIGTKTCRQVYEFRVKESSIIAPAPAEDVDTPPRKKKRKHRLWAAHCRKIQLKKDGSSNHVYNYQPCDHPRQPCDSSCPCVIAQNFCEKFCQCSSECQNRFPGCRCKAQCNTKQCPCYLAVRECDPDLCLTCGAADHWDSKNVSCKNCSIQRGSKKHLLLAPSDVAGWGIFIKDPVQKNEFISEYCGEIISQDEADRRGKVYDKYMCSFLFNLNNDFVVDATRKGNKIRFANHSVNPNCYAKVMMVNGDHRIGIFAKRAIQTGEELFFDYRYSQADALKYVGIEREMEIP

COc1cc2c(NC3CCN(CCCC(=O)NCCCCCCCCCCCC(=O)N[C@H](C(=O)N4C[C@H](O)C[C@H]4C(=O)NCc4ccc(-c5scnc5C)cc4)C(C)(C)C)CC3)nc(N3CCC(F)(F)CC3)nc2cc1OCCCN1CCCC1 [Compound 10, (2S,4R)-1-((S)-2-(12-(4-(4-((2-(4,4-difluoropiperidin-1-yl)-6-methoxy-7-(3-(pyrrolidin-1-yl)propoxy)quinazolin-4-yl)amino)piperidin-1-yl)butanamido)dodecanamido)-3,3-dimethylbutanoyl)-4-hydroxy-N-(4-(4-methylthiazol-5-yl)benzyl)pyrrolidine-2-carboxamide]
EZH2 degradation (EZH2): cannot induce the degradation
mRNA levels of G9a (G9a mRNA): did not significantly alter
inhibition of panel methyltransferases [1]: ≤ 50%
inhibition of GLP enzymatic activity (GLP): similarly inhibited

— PMC10925177 (bioRxiv, 2024)
